GC-B act: GC-B (human) receptor activation; P20594; HEK293-GC-B cells, CNP EC30, cGMP TR-FRET; 0% at EC30 CNP, 100% saturating CNP; activation, % at 10 µM; 370,000 tested, 0.11% active; AID 1920062;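 active means activation at 10 µM reaching about 35% in either raw or pattern-adjusted values, limit read from the data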
GC-A act: GC-A (human) enzyme activation; P16066; activation, % at 10 µM; HEK293 GC-A cells, cGMP TR-FRET, EC30 ANP; 0% at EC30 ANP, 100% saturating ANP; 370,000 tested, 0.14% active; in the data active means activation above about 40%
aDG glyco act: increases alpha dystroglycan glycosylation | Pro5-aDG cells, alpha-DG glycosylation AlphaScreen (IIH6); 0% Pro5, 100% B10-LARGE cell signal | activation, % at 10 µM | 360,000 tested, 0.22% active | AID 624168;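 active means activation of at least 8% versus controls, or a plate z-score of at least 8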;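 further: Pro5 are CHO cells carrying HIG-tagged alpha-DG that lacks glycosylation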
JMJD2C inh: inhibitors of human GASC-1 (JMJD2C) demethylase | Q9H3R0 | GST-JMJD2C(1-420) H3K9me3 demethylation, DELFIA europium | inhibition, % at 2.35 µM | 330,000 tested, 0.069% active | AID 2099;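 active means more than half of a compound's replicate wells show inhibition beyond 50%, single wells judged on their own value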;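 further: signal counts dimethyl H3K9 product captured on neutravidin plate; 0% = median of DMSO wells and 100% = 0.3 times that DMSO median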
Target sequence (Q9H3R0 1-420 limits assumed): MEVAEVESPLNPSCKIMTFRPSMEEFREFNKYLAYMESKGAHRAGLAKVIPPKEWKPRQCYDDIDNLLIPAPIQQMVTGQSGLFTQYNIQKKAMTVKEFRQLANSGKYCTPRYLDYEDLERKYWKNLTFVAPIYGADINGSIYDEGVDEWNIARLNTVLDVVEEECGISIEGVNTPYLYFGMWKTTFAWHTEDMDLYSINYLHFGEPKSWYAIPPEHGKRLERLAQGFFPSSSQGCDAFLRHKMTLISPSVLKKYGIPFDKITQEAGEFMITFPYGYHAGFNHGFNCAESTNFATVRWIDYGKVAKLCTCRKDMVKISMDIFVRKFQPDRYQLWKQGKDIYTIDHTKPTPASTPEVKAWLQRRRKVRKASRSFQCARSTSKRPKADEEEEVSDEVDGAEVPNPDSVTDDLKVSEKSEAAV
Lipid droplet: modulators of hepatic lipid droplet formation. AML12 mouse hepatocytes, oleate lipid droplets, BODIPY imaging. inhibition, % at 6.5 µM. 240,000 tested, 0.4% active. AID 1656;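 active means lipid droplet intensity inhibited by at least 50%, with more than 500 cells counted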
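Assay system: AML12 mouse liver cells | Compound dosing: One dose, 6.5 µM compound | Read-out basis: Droplet intensity reduction, % inhibition | Measured by: Fluorescence imaging, 20x objective, two fields per well | Schedule: Overnight treatment with compound plus oleate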
NR3A LBD binder: NR3A (human) ligand-binding domain modulation; AID 1259313; Tm shift relative to glycine control, % at 25 µM; 340,000 tested, 2.5% active; NR3A LBD differential scanning fluorimetry, Tm shift; 0% = protein alone, 100% = glycine-bound protein;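 active means melting temperature shift of at least 10% of the positive control shift, at one fixed dose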
Numbers without * were called inactive; x = no result shown; ! = not active in a repeat. Shown are actives, neighbours in structure and some others; about 3% of the full set was active somewhere.

SMILES | GC-B act | GC-A act | aDG glyco act | JMJD2C inh | Lipid droplet | NR3A LBD binder
COc1cccc(/C(O)=C/c2nc3ccc(C(=O)NCCc4ccc(Cl)cc4)cc3[nH]c2=O)c1 | 0 | -4 | 0 | 83 | -1 | 11*
O=C(C1CCC1)n1ccc2ccc(-c3ccc4ccn(Cc5ccccc5)c4c3)cc21 | -2 | 1 | x | x | x | x
O=C(NCCc1c[nH]c2ccccc12)c1ccc([N+](=O)[O-])cc1 | 0 | 4 | 0 | -5 | -9 | 25*
CC(COc1ccc(C#N)c(F)c1)CN1CCC(C(O)(c2ccccc2)c2ccccc2)CC1 (stereo not drawn) | -14 | -20 | x | x | x | x
COc1ccc(CNC(=O)O[C@H]2CC[C@@]34CCCN3C(=O)CCC[C@H]4C2)cc1OC | -2 | 1 | x | x | x | x
O=[N+]([O-])c1ccc(S(=O)(=O)NN=Cc2ccc(Cl)c(Cl)c2)cc1 | 4 | 1 | 0 | x | x | 12*
O=C(NCc1ccc(Cl)cc1)c1ccc(-c2ccccc2C(F)(F)F)o1 | 0 | -1 | 0 | -1 | 32 | 438*
OCc1ncc(-c2ccccc2)s1 | 3 | 6 | 0 | -13 | -21 | 10*
CCC1CCCCN1C(=O)c1cc(COc2ccc3ncccc3c2)on1 (stereo not drawn) | 1 | -2 | 7.6* | 4 | -90 | 0
CCCc1c(C(=O)N/N=C/C(C)=C/c2ccco2)nnn1-c1nonc1N | -1 | 0 | -1 | -3 | -2 | 16*
COc1ccc(CCC(=O)Nc2ccc(-c3noc(-c4ccc(OC)c(OC)c4)n3)cc2)cc1 | -8 | 1 | 0 | -5 | 2 | 1
CC(=O)c1ccc(NC(=S)NC(C)c2ccc(Cl)cc2Cl)cc1 (stereo not drawn) | 1 | 2 | 2 | -17 | -23 | 22*
Cc1cccc(NC(=O)Cn2c(O)c(N=NC(=O)c3ccccc3O)c3ccccc32)c1 | -10 | -1 | 0 | -1 | -6 | 21*
O=C(O)CNC(=O)C1COc2ccccc2O1 (stereo not drawn) | 3 | 1 | 0 | -5 | 9 | -4
Cc1cccc(C)c1NC(=O)CN(C)CC(=O)N1CC(=O)Nc2ccccc21 | 0 | 1 | 0 | 4 | x | 1
COc1ccc(C(=O)Nc2sc3c(c2C(=O)O)CC(C)(C)OC3)cc1 | 0 | -1 | 0 | 1 | 15 | 1
N#CC1=C(N)OC2=C(CCc3ccccc32)C1c1ccccc1 (stereo not drawn) | -1 | -7 | 0 | -3 | 101* | -16
O=C(CSc1nc(N2CCOCC2)nc(N2CCOCC2)n1)Nc1cccc(C(F)(F)F)c1 | -14 | -17 | 0 | 6 | 7 | -3
CN1CCc2c(sc(NC(=O)CS(=O)(=O)c3ccccc3)c2C(N)=O)C1 | 4 | 1 | 0 | 14 | x | 18*
NC(=O)c1c(N)[nH]c(C(=O)c2ccccc2)c1-c1ccc2ccccc2c1 | -1 | 1 | x | x | x | x
O=C(CSc1nnc(-c2ccccc2)n1-c1ccccc1)Nc1ccc(Oc2ccccc2)cc1 | 5 | 5 | x | x | x | x
CCCCNC(=O)c1ccc2nc(CC)c(N(C)Cc3ccc(OC)cc3)n2c1 | 19 | 9 | 0 | x | x | x
O=C(Cc1ccccc1)NC1CCCCN(Cc2ccc(Cl)cc2)C1=O (stereo not drawn) | 0 | 0 | x | x | x | x
Cc1ccc(C23CC4CC(CC(CN)(C4)C2)C3)cc1 | -14 | -18 | 9.5* | 1 | -8 | -1
CCCC(=O)Nc1nc2ccc(NC(=O)c3ccc(Br)o3)cc2s1 | 0 | -4 | 0 | -7 | 2 | 18*
SMILES | GC-B act | GC-A act | aDG glyco act | JMJD2C inh | Lipid droplet | NR3A LBD binder
Fc1cccc(/C=N/Nc2ccccn2)c1 | 0 | -11 | 0 | 2 | -5 | 13*
COc1ccc(NC(=O)Nc2nnc(-c3ccco3)s2)cc1 | -3 | 4 | 0 | 0 | -4 | 6
COc1ccccc1C(=O)N1CCCC(c2nc(-c3cccs3)no2)C1 (stereo not drawn) | -2 | 2 | x | x | x | x
Clc1ccc(-c2nc3cnccn3c2Nc2ccc3c(c2)OCO3)cc1 | 39* | 41* | 0 | 0 | -3 | -33
O=C(N/N=C/c1ccc2c(c1)OCO2)c1ccc(NC(=O)c2ccc(F)cc2)cc1 | -7 | 6 | 0 | 0 | 24 | 19*
CC(=O)c1c(C)oc2ccc(NS(=O)(=O)c3cccs3)cc12 | -1 | 0 | 1 | 5 | -12 | 17*
COc1ccccc1CCn1cnc(-c2cccc(F)c2)c1CC(C)C | 1 | -6 | x | x | x | x
C=CCn1cccc(C(=O)Nc2ccc(C)c(C)c2)c1=O | -3 | -1 | 0 | -1 | 1 | 3
CCOc1ccc(CCNC(=O)c2nnn(CC(=O)Nc3ccccc3C)c2N)cc1OCC | 0 | -2 | 0 | 7 | -4 | 12*
O=[N+]([O-])c1ccc(SCCc2ccncc2)cc1 | -8 | 5 | 0 | 13 | -14 | 11*!
COc1ccccc1C1CCN(c2cc(O)ccc2[N+](=O)[O-])CC1 | 4 | 3 | 0 | -9 | 1 | 13*
O=C(Nc1ccc([N+](=O)[O-])cc1)Nc1ccc(N2CCOCC2)c2nonc12 | 14 | 0 | 0 | -6 | -2 | 18*
O=C(CN(Cc1cccs1)S(=O)(=O)c1ccc(S(=O)(=O)NC2CCCCC2)cc1)Nc1ccccc1 | -2 | 0 | 1 | 1 | -5 | 13*
O=C(c1ccc(C#CC2(O)CCCCC2)cc1)N1CCN(C(c2ccccc2)c2ccccc2)CC1 | 0 | -1 | 0 | -4 | 0 | 12*
O=C(Nc1ccc2c(c1)OCO2)c1ccc2c(c1)OCO2 | -1 | 3 | 0 | -1 | 1 | -8
COc1ccc(/C=N/NC(=O)c2ccccc2OC)cc1COc1ccccc1[N+](=O)[O-] | 1 | -2 | 0 | -1 | 0 | -4
O=C(Nc1cccc(O)c1)c1cc(-c2cccs2)on1 | -2 | 5 | 0 | 1 | 2 | 15*
COc1ccc(NC(=O)CCNS(=O)(=O)c2cc(Br)cnc2N)cc1OC | 1 | 4 | 0 | 2 | -15 | 3
COc1ccc(NC(=O)CSc2nc3ccccc3nc2N2CCCC2)cc1 | -6 | -3 | 0 | 2 | 50* | -5
Cc1ccccc1NC(=O)CSc1nc(N)c2c3c(sc2n1)CSC(C)(C)C3 | 4 | 5 | 0 | -2 | 18 | 5
C[C@H]1Cn2cnc(C(=O)NCc3ccc(CNC(=O)OC(C)(C)C)cc3)c2C(=O)N1 | 5 | 1 | 0 | x | x | x
O=C(Nc1ccc(OCc2ccccc2)cc1)c1cccnc1 | 0 | 5 | 0 | 12 | 11 | 2
